Shown are actives, neighbours in structure and some others; about 3.6% of the full set was active somewhere.
HSF1 activator: increases HSF-1 driven luciferase reporter signal; hit rate 1.7% among 300,000; NIH3T3-HGL HSF-1 luciferase reporter, MG132, 8 h; 100% = twice DMSO control signal; activation, % at 9 µM;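 active = mean replicate activation of at least 50% with a set share of replicates each reaching 50%; inconclusive = only one of those two conditions met; inactive = mean below 50% and too few replicates reaching it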;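 note: 0% = median of the neutral control wells and 100% = twice that signal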
SR-BI DiI inh: mouse SR-BI HDL lipid transfer inhibition; hit rate 0.96% among 320,000; inhibition, % at 12.5 µM; Q61009; ldlA[mSR-BI] CHO cells, DiI-HDL uptake fluorescence, 3 h;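 active = mean replicate inhibition of at least 70% and a set share of replicates each scoring 70 or more; inconclusive = meets just one of the two criteria; inactive = fails both criteria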;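 note: 0% = median of neutral control wells and 100% = median of positive control wells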
Target sequence (Q61009 whole entry, looked up): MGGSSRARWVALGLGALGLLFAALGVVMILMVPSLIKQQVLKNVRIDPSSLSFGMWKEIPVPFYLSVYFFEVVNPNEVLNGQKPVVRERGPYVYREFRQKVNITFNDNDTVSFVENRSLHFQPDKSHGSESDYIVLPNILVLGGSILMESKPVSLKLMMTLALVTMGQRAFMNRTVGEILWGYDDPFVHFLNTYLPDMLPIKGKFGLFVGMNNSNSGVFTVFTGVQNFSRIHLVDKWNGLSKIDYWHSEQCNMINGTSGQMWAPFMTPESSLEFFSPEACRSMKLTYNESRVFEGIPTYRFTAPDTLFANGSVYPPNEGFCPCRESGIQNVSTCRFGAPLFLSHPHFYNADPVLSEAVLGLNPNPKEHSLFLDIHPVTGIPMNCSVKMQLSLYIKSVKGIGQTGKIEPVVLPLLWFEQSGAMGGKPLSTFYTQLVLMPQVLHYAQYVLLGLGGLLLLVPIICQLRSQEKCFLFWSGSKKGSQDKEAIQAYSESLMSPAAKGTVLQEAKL
MITF TRPM1 HTS: MITF TRPM1 promoter activation in melanoma cells | hit rate 0.75% among 300,000 | AID 588334 | SK-MEL-5 TRPM1-promoter luciferase, 24 h; % of positive control, neutral wells = 0 | activation, % at 12.5 µM;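 active = mean activation of at least 80% with every replicate also reaching 80%; inconclusive = mean reaches 80% but some replicate falls short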;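 note: 0% = neutral control wells and 100% = parthenolide positive control wells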
Wnt bcat act: activates Wnt/beta-catenin signaling in a reporter cell assay | activator, plate reader | activation, % at 9.35 µM | hit rate 1.2% among 300,000 | AID 743398; in the data active = activation above about 30%, passing the limit was not always enough; inconclusive = no clear call, values can overlap the other calls;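 note: 0% = neutral control wells and 100% = positive control wells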
SR-BI uptake up: SR-BI HDL lipid transfer activation. CHO ldlA[mSR-BI] cells, DiI-HDL uptake fluorescence, 3 h; 100 = double the neutral-control signal. activation, % at 12.5 µM. hit rate 0.096% among 320,000;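 active = mean replicate activation of at least 60% and every replicate at or above 60%; inconclusive = mean or all-replicate condition met, but not both; inactive = mean below 60% and not all replicates reaching 60%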;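 note: 0% = median plate neutral-control signal and 100% = twice that signal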
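Assay system: LDL receptor-deficient CHO ldlA cells overexpressing murine SR-BI / Medium: BSA-supplemented, HEPES-buffered Ham's F12, pH 7.4 / Probe or stimulus: DiI-labelled HDL at 10 µg/mL final / Timing: compound with DiI-HDL co-incubation, 3 h at 37 °C / Technique: bottom-read cell fluorescence after medium removal, ex 550/em 595 nm / Measure: HDL uptake via cellular fluorescence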
Numbers without * were called inactive; ? = inconclusive; · = no result shown.

SMILES	HSF1 activator	SR-BI DiI inh	MITF TRPM1 HTS	Wnt bcat act	SR-BI uptake up
CC1=NN(c2ccccc2)C(=O)C1N=Nc1ccccc1 (stereo not given)	44.5	4.7	22.0	56.6*	-4.7
Cc1nc2ccccc2cc1OCc1ccccc1	11.1	0.9	·	16.4	-0.9
CC(C)CNc1ncnc2c1ncn2[C@H]1CN(C2CCCC2)C[C@@H](CO)O1	·	·	·	-6.3	·
COC(=O)c1ccc(-c2nc3ccccc3[nH]2)cc1	61.4*	12.2	15.4	·	-12.2
O=C1NC[C@H](CCCCN2CCN(CCC3CCCCC3)C(=O)C2=O)N(CCC2CCCCC2)C1=O	·	·	·	-2.1	·
Cc1ccc(CSc2sc(C(=O)c3ccccc3)c(N)c2C#N)cc1	2.2	8.0	11.1	18.1	-8.0
CCOC(=O)CN(c1sc(C)c(C)c1C(=O)OCC)S(=O)(=O)c1ccc(C)cc1	·	·	·	-6.6	·
CCOC(=O)C1(Cc2ccc(OC)cc2)CCN(C(=O)c2cc3ccccc3[nH]2)CC1	77.3*	2.9	0.8	22.6	-2.9
C(=NOCCc1ccccc1)c1ccncc1	·	-8.2	90.7*	0.0	8.2
COc1cc(NC(=O)c2ccc(Br)o2)ccc1NC(=O)C(C)C	-7.9	71.0*	18.1	·	-71.0
COC(=O)Cn1c2ccc(OC)cc2c2nc(C)sc21	88.0*	-6.3	·	-4.3	6.3
c1ccc(CSc2ccc(-c3ccco3)nn2)cc1	9.0	-12.8	43.6	51.5*	12.8
Cc1ccccc1CN1CCN(S(=O)(=O)c2ccc(F)cc2)CC1	-16.5	-22.3	·	3.1	22.3
CC(NC(=O)c1ccncc1)C(c1cccs1)N1CCOCC1 (stereo not given)	4.5	-18.9	-6.6	-0.5	18.9
Cc1cc(C)n(C(N)=NC(=O)c2ccc([N+](=O)[O-])cc2)n1	42.8	-17.0	94.5*	10.4	17.0
CC(C)(C)c1ccc(C(=O)OCC(=O)Nc2cccc(S(=O)(=O)NC3=NCCC3)c2)cc1	·	·	·	0.5	·
CCn1c(CC(C)C)n[nH]c1=S	58.9*	9.4	·	8.4	-9.4
O=C(Nc1ccccc1F)Nc1ccc([N+](=O)[O-])cc1Cl	17.4	53.7	66.7	42.8*	-53.7
CCOC(=O)c1sc(NC(=O)c2ccccc2)cc1C	55.4*	46.2	·	·	-46.2
Nc1nn(-c2ccccc2)c(N)c1N=Nc1ccc2c(c1)OCO2	-40.9	45.8	20.0	26.7	-45.8
CCNc1ccccc(C(=O)/C=C/c2ccc3c(c2)OCO3)c1=O	71.7*	-16.2	-13.1	·	16.2
CCCCc1c(-c2ccccc2OC)ncn1C1CCCCC1	·	·	·	1.1	·
O=C(Nc1ccccc1NC(=O)c1ccccc1F)c1ccccc1F	57.5*	-8.0	·	-0.9	8.0
CSc1cccc(NC(=O)c2sc3nc4n(c(=O)c3c2C)CCC4)c1	64.4*	17.7	?	17.9	-17.7
C=CCN(c1ccccc1)S(=O)(=O)c1cccc(C(=O)Nc2ccncc2)c1	12.9	21.7	-14.1	-0.1	-21.7
SMILES	HSF1 activator	SR-BI DiI inh	MITF TRPM1 HTS	Wnt bcat act	SR-BI uptake up
CCS(=O)(=O)N1CCc2nc(-c3ccccc3)sc2C1	62.5*	-1.6	121.3*	38.9*	1.6
O=C(Nc1ccc2oc(=O)ccc2c1)c1ccco1	20.1	8.5	31.5	16.4	-8.5
COc1ccc(NC(=O)N(C)C[C@H]2OCc3cn(nn3)CCCC(=O)N([C@H](C)CO)C[C@@H]2C)cc1	·	·	·	-1.0	·
C=CCN(c1ccccc1)S(=O)(=O)c1cccc(C(=O)Nc2ccc(N3CCOCC3)cc2)c1	·	80.2*	-12.9	-0.8	-80.2
O=S(=O)(NNC(=S)Nc1ccc(S(=O)(=O)Nc2ncccn2)cc1)c1ccc(Br)cc1	8.5	-45.9	5.2	-1.1	·
CCCc1ccc2oc(C(=O)N3CCC(O)CC3)c(C)c2c1	22.2	12.5	54.7	0.4	-12.5
Cc1noc(C)c1C(=O)OC(C)C(=O)c1ccc(C(C)(C)C)cc1 (stereo not given)	·	·	·	-0.5	·
